The test system of assay [1] is RAW 264.7 cells. Nature of the assay: Lipid peroxidation, flow cytometry with BODIPY 665/676. The note with it: RSL3 1 µM, 4 h, BODIPY 665/676 flow cytometry. In kind it is cell-based, murine. Summed up: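 RAW 264.7 cells were treated for 4 h with DMSO, RSL3 (1 µM) or test compound plus RSL3. They were then stained with BODIPY 665/676 for 0.5 h. Mean fluorescence intensity was read by flow cytometry. Mean ± SD, n = 3; one-way ANOVA.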

The test system of assay [2] is RAW 264.7 murine macrophage‐like cells. The experiment in a line: EZ-Cytox cell viability assay with RSL3 co-treatment. In kind it is cell-based. The note with it: RSL3 1 µM + DMSO, 24 h, EZ-Cytox (WST), n = 3. The method in brief:
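RAW 264.7 murine macrophage-like cells were co-treated for 24 h with RSL3 (1 µM) plus test compound. The screen used 10 µM, and dose-response used 0.3–20 µM on a log scale. Viability was read by EZ-Cytox and normalized to DMSO. Mean ± SD, n = 3.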

In another assay the test system is HeLa cells. Nature of the assay: Lipid peroxidation, fluorescence imaging with BODIPY 665/676. The note with it: RSL3 1 µM, 3 h, BODIPY 665/676 imaging. In kind it is cell-based, human. The method in brief:
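HeLa cells were treated for 3 h with DMSO, test compound (40 µM), RSL3 (1 µM) or both. They were then stained for 0.5 h with Hoechst 33342 (2 µg/ml) and BODIPY 665/676 (5 µM). Cells were imaged by fluorescence, and BODIPY intensity was quantified relative to DMSO-treated cells. Mean ± SD, n = 21; one-way ANOVA.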

The test system of assay [3] is RAW 264.7 cells. The note with it: read-out: EC50 (ferroptosis inhibition); in RAW 264.7 cells; cited from earlier work.
The conditions of assay [4]: macrocyclic analog of crizotinib; cited from earlier work.

Regarding `COC(=O)c1ccc([C@H]2c3[nH]c4ccccc4c3C[C@H](C(=O)OC)N2C(=O)CCl)cc1` [RSL3, RAS‐selective lethal 3], the “Lipid peroxide level (flow cytometry), RSL3 alone” value in the assay with RAW 264.7 cells [1] is “markedly increased lipid peroxide levels”. Also, the “Cell viability with RSL3 alone” value in assay [2] was determined as 18%. The “Lipid peroxide level (imaging), RSL3 alone” value in the assay on HeLa cells was “markedly increased lipid peroxide levels”.

For the molecule `CCOC(=O)c1ccc(NC2CCCCC2)c(N)c1` [ferrostatin‐1], in the assay with RAW 264.7 cells [3], the EC50 was 40 ± 4 nM.

Take `C[C@H]1Oc2cc(cnc2N)-c2c(nn(C)c2C#N)CN(C)C(=O)c2ccc(F)cc21` [lorlatinib]: the “Potency increase through macrocyclization” value in assay [4] is reported as approximately 80 fold.

(Values after article PMC12707352 (Angewandte Chemie (International Ed. in English), 2025).)
